Results as given in ChEMBL document CHEMBL3102810, “Alkylamino derivatives of pyrazinamide: synthesis and antimycobacterial evaluation” (Bioorg Med Chem Lett, 2014).
In brackets after ≈: the same amount, converted by molar mass. Activity calls are given as the source filed them. The calls are words filed in the database; no cut-off is given here.

Key:
[1] = tested on: Trichophyton mentagrophytes; assay: Antifungal activity against Trichophyton mentagrophytes after 72 to 120 hrs by microdilution broth method; format: functional, organism-based
Aspergillus fumigatus = assay: Antifungal activity against Aspergillus fumigatus 231 after 72 to 120 hrs by microdilution broth method; format: functional, organism-based
Nakaseomyces glabratus = assay: Antifungal activity against Candida glabrata 20/I after 72 to 120 hrs by microdilution broth method; format: functional, organism-based
[2] = tested on: Staphylococcus epidermidis; assay: Antibacterial activity against Staphylococcus epidermidis H 6966/08 up to 500 uM after 24 to 48 hrs by microdilution broth method; format: functional, organism-based
Procedure, shortened: (§1)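 Antibacterial screen with compound concentrations up to a highest level of 500 µM. Results expressed as MIC in µM.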

[3] = Selectivity index, ratio of IC50 for human HepG2 cells to MIC for Mycobacterium tuberculosis H37Rv CNCTC My 331/88; format: toxicity, cell-based; details: read-out: Selectivity Index
Procedure, shortened: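 HepG2 human liver cell viability was measured by a colorimetric tetrazolium-reduction assay, and IC50 was derived from the toxicity curves. MIC against M. tuberculosis H37Rv came from the alamar blue microplate assay at pH 5.6. SI = IC50/MIC, both in molar units.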

Mycobacterium kansasii [4] = assay: Antimycobacterial activity against pyrazinamide-resistant Mycobacterium kansasii CNCTC My 235/80 after 5 days by microplate alamar blue assay; format: functional; details: CNCTC My 235/80, 120 h
Procedure, shortened: (§2)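 Microplate alamar blue assay run at pH 5.6, using conditions optimized for pyrazinamide. Strains came from the Czech National Collection of Type Cultures. MIC was read in µg/mL and converted to µM using molecular weight.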

Trichosporon asahii = assay: Antifungal activity against Trichosporon asahii 1188 after 72 to 120 hrs by microdilution broth method; format: functional, organism-based
Pseudomonas aeruginosa = assay: Antibacterial activity against Pseudomonas aeruginosa CCM 1961 after 24 to 48 hrs by microdilution broth method; format: functional, organism-based; procedure, shortened: as §1
Klebsiella pneumoniae [5] = assay: Antibacterial activity against ESBL positive Klebsiella pneumoniae J 14368/08 after 24 to 48 hrs by microdilution broth method; format: functional, organism-based; procedure, shortened: as §1
Candida albicans = assay: Antifungal activity against Candida albicans ATCC 44859 after 72 to 120 hrs by microdilution broth method; format: functional, organism-based
Candida tropicalis = assay: Antifungal activity against Candida tropicalis 156 after 72 to 120 hrs by microdilution broth method; format: functional, organism-based
Mycobacterium avium [6] = assay: Antimycobacterial activity against pyrazinamide-resistant Mycobacterium avium CNCTC My 152/73 after 5 days by microplate alamar blue assay; format: functional; details: CNCTC My 152/73, 120 h; procedure, shortened: as §2
Staphylococcus aureus = assay: Antibacterial activity against Staphylococcus aureus CCM 4516/08 after 24 to 48 hrs by microdilution broth method; format: functional, organism-based; procedure, shortened: as §1
HepG2 = assay: Cytotoxicity against human HepG2 cells after 24 hrs; format: cell-based; details: HepG2, 24 h
Procedure, shortened: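 HepG2 human liver cells; loss of viability measured by a colorimetric tetrazolium-reduction assay. IC50 derived from the toxicity curves. Where limited solubility in the culture medium capped the tested concentration, only an estimate of the toxic concentration was given.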

[7] = tested on: Staphylococcus epidermidis; assay: Antibacterial activity against Staphylococcus epidermidis H 6966/08 after 48 hrs by microdilution broth method; format: functional; details: for MIC95: H 6966/08, 48 h; procedure, shortened: as §1
[8] = tested on: Mycobacterium tuberculosis; assay: Antimycobacterial activity against Mycobacterium tuberculosis H37Rv CNCTC My 331/88 after 5 days by microplate alamar blue assay; format: functional; details: H37Rv CNCTC My 331/88, 120 h; procedure, shortened: as §2
Pichia kudriavzevii = assay: Antifungal activity against Candida krusei E28 after 72 to 120 hrs by microdilution broth method; format: functional, organism-based
[9] = Lipophilicity, log K of the compound by HPLC analysis; format: physicochemical
Mycobacterium avium [10] = assay: Antimycobacterial activity against pyrazinamide-resistant Mycobacterium avium CNCTC My 80/72 after 5 days by microplate alamar blue assay; format: functional; details: CNCTC My 80/72, 120 h; procedure, shortened: as §2
[11] = tested on: Staphylococcus epidermidis; assay: Antibacterial activity against methicillin-resistant Staphylococcus epidermidis H 5996/08 after 24 to 48 hrs by microdilution broth method; format: functional, organism-based
Enterococcus sp. = assay: Antibacterial activity against Enterococcus sp. J 14365/08 after 24 to 48 hrs by microdilution broth method; format: functional, organism-based; procedure, shortened: as §1
[12] = tested on: Trichophyton mentagrophytes; assay: Antifungal activity against Trichophyton mentagrophytes 445 after 72 to 120 hrs by microdilution broth method; format: functional, organism-based
Klebsiella pneumoniae [13] = assay: Antibacterial activity against Klebsiella pneumoniae D 11750/08 after 24 to 48 hrs by microdilution broth method; format: functional, organism-based; procedure, shortened: as §1
Lichtheimia corymbifera = assay: Antifungal activity against Absidia corymbifera 272 after 72 to 120 hrs by microdilution broth method; format: functional, organism-based
Escherichia coli = assay: Antibacterial activity against Escherichia coli CCM 4517 after 24 to 48 hrs by microdilution broth method; format: functional, organism-based; procedure, shortened: as §1
[14] = tested on: Staphylococcus epidermidis; assay: Antibacterial activity against Staphylococcus epidermidis H 6966/08 after 24 hrs by microdilution broth method; format: functional; details: H 6966/08, 24 h; procedure, shortened: as §1
[15] = tested on: Mycobacterium tuberculosis; assay: Antimycobacterial activity against pyrazinamide-sensitive Mycobacterium tuberculosis; format: functional
[16] = tested on: Mycolicibacterium fortuitum; assay: Antimycobacterial activity against pyrazinamide-resistant Mycobacterium fortuitum; format: functional
[17] = tested on: Mycolicibacterium smegmatis; assay: Antimycobacterial activity against pyrazinamide-resistant Mycobacterium smegmatis; format: functional
Mycobacterium kansasii [18] = assay: Antimycobacterial activity against pyrazinamide-resistant Mycobacterium kansasii; format: functional
Mycobacterium avium [19] = assay: Antimycobacterial activity against pyrazinamide-resistant Mycobacterium avium; format: functional

| Compound | Activity [1] | Activity (Aspergillus fumigatus) | Activity (Nakaseomyces glabratus) | MIC (Mycobacterium kansasii [4]) | Activity (Trichosporon asahii) | Activity (Pseudomonas aeruginosa) | Activity (Klebsiella pneumoniae [5]) | Activity (Candida albicans) | Activity (Candida tropicalis) | MIC (Mycobacterium avium [6]) | Activity (Staphylococcus aureus) | MIC [8] | Activity (Pichia kudriavzevii) | log K [9] | MIC (Mycobacterium avium [10]) | Activity [11] | Activity (Enterococcus sp.) | Activity [12] | Activity (Klebsiella pneumoniae [13]) | Activity (Lichtheimia corymbifera) | also measured |
| --- | --- | --- | --- | --- | --- | --- | --- | --- | --- | --- | --- | --- | --- | --- | --- | --- | --- | --- | --- | --- | --- |
| CCCCCCCCNc1cnc(C(N)=O)cn1 | inactive | inactive | inactive | 25 µM | inactive | inactive | inactive | inactive | inactive | > 100 µg/mL | inactive | 25 µM | inactive | 0.693 | > 100 µg/mL | inactive | inactive | inactive | inactive | inactive | Activity [2]: inactive; selectivity ratio [3]: > 10; IC50 (HepG2): > 250 µM; Activity [7]: inactive; Activity (Escherichia coli): inactive |
| NC[C@@H]1O[C@H](O[C@H]2[C@@H](O)[C@H](O[C@@H]3[C@@H](O)[C@H](N)C[C@H](N)[C@H]3O[C@H]3O[C@H](CN)[C@@H](O)[C@H](O)[C@H]3N)O[C@@H]2CO)[C@H](N)[C@@H](O)[C@@H]1O [FRAMYCETIN] |  |  |  |  |  |  |  |  |  |  |  |  |  |  |  |  |  |  |  |  | MIC95 [7]: 15.6 µM (≈ 9.6 µg/mL); MIC95 [14]: 7.81 µM (≈ 4.8 µg/mL) |
| NC(=O)c1cnc(Cl)cn1 | inactive | inactive | inactive | 79 µM | inactive | inactive | inactive | inactive | inactive | > 100 µg/mL | inactive | 317 µM | inactive | -0.3891 | > 100 µg/mL | inactive | inactive | inactive | inactive | inactive | MIC [15]: 8 µg/mL (≈ 50.8 µM); Activity [2]: inactive; selectivity ratio [3]: 5; MIC [16]: 8 µg/mL (≈ 50.8 µM); MIC [17]: 8 µg/mL (≈ 50.8 µM); MIC (Mycobacterium kansasii [18]): 8 µg/mL (≈ 50.8 µM); IC50 (HepG2): 1600 µM; Activity [7]: inactive; Activity (Escherichia coli): inactive; MIC (Mycobacterium avium [19]): 8 µg/mL (≈ 50.8 µM) |
| O=C(O)c1cn(C2CC2)c2cc(N3CCNCC3)c(F)cc2c1=O [CIPROFLOXACIN] |  |  |  |  |  |  |  |  |  |  |  |  |  |  |  |  |  |  |  |  | MIC95 [7]: 250 µM (≈ 82.8 µg/mL); MIC95 [14]: 250 µM (≈ 82.8 µg/mL) |
| CCCCCCCCNc1cncc(C(N)=O)n1 | inactive | inactive | inactive | 100 µM | inactive | inactive | inactive | inactive | inactive | 100 µM | inactive | 6 µM | inactive | 0.6514 | 100 µM | inactive | inactive | inactive | inactive | inactive | Activity [2]: inactive; selectivity ratio [3]: 25.8; IC50 (HepG2): 161 µM; Activity [7]: inactive; Activity (Escherichia coli): inactive |
| CCCCCCNc1cncc(C(N)=O)n1 | inactive | inactive | inactive | > 100 µg/mL | inactive | inactive | inactive | inactive | inactive | > 100 µg/mL | inactive | 100 µg/mL | inactive | 0.2051 | > 100 µg/mL | inactive | inactive | inactive | inactive | inactive | MIC95 [7]: 125 µM (≈ 27.8 µg/mL); MIC95 [14]: 62.5 µM (≈ 13.9 µg/mL); Activity (Escherichia coli): inactive |
| CC1(C)S[C@@H]2[C@H](NC(=O)Cc3ccccc3)C(=O)N2[C@H]1C(=O)O [PENICILLIN G] |  |  |  |  |  |  |  |  |  |  |  |  |  |  |  |  |  |  |  |  | MIC95 [7]: 250 µM (≈ 83.6 µg/mL); MIC95 [14]: 125 µM (≈ 41.8 µg/mL) |
| NC(=O)c1cnccn1 [PYRAZINAMIDE] |  |  |  | > 100 µg/mL |  |  |  |  |  | > 100 µg/mL |  | 102 µM |  | -0.6872 | > 100 µg/mL |  |  |  |  |  | selectivity ratio [3]: > 98.1; IC50 (HepG2): > 10000 µM |
| CCCCCCCNc1cnc(C(N)=O)cn1 | inactive | inactive | inactive | 53 µM | inactive | inactive | inactive | inactive | inactive | > 100 µg/mL | inactive | 53 µM | inactive | 0.4658 | > 100 µg/mL | inactive | inactive | inactive | inactive | inactive | Activity [2]: inactive; selectivity ratio [3]: > 4.7; IC50 (HepG2): > 250 µM; Activity [7]: inactive; Activity (Escherichia coli): inactive |
| NC(=O)c1cncc(Cl)n1 | inactive | inactive | inactive | > 100 µg/mL | inactive | inactive | inactive | inactive | inactive | > 100 µg/mL | inactive | 635 µM | inactive | -0.4165 | > 100 µg/mL | inactive | inactive | inactive | inactive | inactive | Activity [2]: inactive; selectivity ratio [3]: 5.5; IC50 (HepG2): 3500 µM; Activity [7]: inactive; Activity (Escherichia coli): inactive |
| NC(=O)c1cnc(NCCc2ccccc2)cn1 | inactive | inactive | inactive | 100 µg/mL | inactive | inactive | inactive | inactive | inactive | > 100 µg/mL | inactive | 206 µM | inactive | -0.0382 | > 100 µg/mL | inactive | inactive | inactive | inactive | inactive | Activity [2]: inactive; Activity [7]: inactive; Activity (Escherichia coli): inactive |
| CCCNc1cnc(C(N)=O)cn1 | inactive | inactive | inactive | > 100 µg/mL | inactive | inactive | inactive | inactive | inactive | > 100 µg/mL | inactive | > 100 µg/mL | inactive | -0.3878 | > 100 µg/mL | inactive | inactive | inactive | inactive | inactive | Activity [2]: inactive; Activity [7]: inactive; Activity (Escherichia coli): inactive |
